Bioassay records: PubChem BioAssay, The Scripps Research Institute Molecular Screening Center
Most compounds without a hit are left out; they make up all but 2.3% or so of the library.
Tb MetRS inh: Trypanosoma brucei MetRS inhibition; 0.4% of 360,000 active; AID 624268; purified T. brucei MetRS, ATP depletion, Kinase-Glo luminescence; inhibition, % at 11.9 µM;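 active = inhibition above a per-plate cutoff of the control wells' mean inhibition plus 3 SD, cut at about 5.5% in these data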;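 also: 0% = DMSO wells median and 100% = median of wells with control inhibitor compound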
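technique = Kinase-Glo luminescence, ATP depletion format | system = purified MetRS (methionyl-tRNA synthetase) enzyme from Trypanosoma brucei | timing = 15 min preincubation, 2 h reaction, all 25 °C | evaluation = percent inhibition versus plate control medians | dosing = single dose, 11.9 µM final nominal, 0.9% final DMSO | also added = substrates ATP, L-methionine and bulk Escherichia coli tRNA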
PLCg1 inh: blocks human PLC-gamma1 enzyme activity | P19174 | purified PLC-gamma1, fluorogenic substrate, fluorescence | inhibition, % at 12.2 µM | 0.84% of 370,000 active | AID 720700; in the data active = inhibition above about 9.5%
ADAM10 inh: inhibitors of human ADAM10; inhibition, % at 7 µM; 0.62% of 370,000 active; recombinant ADAM10, EDANS/DABCYL FRET peptide cleavage, 3 h; AID 720582; O14672;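 active = inhibition above a per-campaign cutoff equal to the mean of compounds falling between control-based bounds plus 3 SD, cut at about 20% in these data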;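 also: 0% = DMSO wells while the 100% control is not disclosed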
ADAM17 inh: inhibitors of human ADAM17. AID 720648. recombinant ADAM17, EDANS/DABCYL FRET peptide cleavage. 0.83% of 370,000 active. inhibition, % at 6.95 µM. P78536;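 active = inhibition above the mean of compounds lying between control limits plus 3 SD, set per campaign, cut at about 8.5% in these data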;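 also: 0% = DMSO-only wells as the low control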
Target sequence (P78536 215-824 limits assumed): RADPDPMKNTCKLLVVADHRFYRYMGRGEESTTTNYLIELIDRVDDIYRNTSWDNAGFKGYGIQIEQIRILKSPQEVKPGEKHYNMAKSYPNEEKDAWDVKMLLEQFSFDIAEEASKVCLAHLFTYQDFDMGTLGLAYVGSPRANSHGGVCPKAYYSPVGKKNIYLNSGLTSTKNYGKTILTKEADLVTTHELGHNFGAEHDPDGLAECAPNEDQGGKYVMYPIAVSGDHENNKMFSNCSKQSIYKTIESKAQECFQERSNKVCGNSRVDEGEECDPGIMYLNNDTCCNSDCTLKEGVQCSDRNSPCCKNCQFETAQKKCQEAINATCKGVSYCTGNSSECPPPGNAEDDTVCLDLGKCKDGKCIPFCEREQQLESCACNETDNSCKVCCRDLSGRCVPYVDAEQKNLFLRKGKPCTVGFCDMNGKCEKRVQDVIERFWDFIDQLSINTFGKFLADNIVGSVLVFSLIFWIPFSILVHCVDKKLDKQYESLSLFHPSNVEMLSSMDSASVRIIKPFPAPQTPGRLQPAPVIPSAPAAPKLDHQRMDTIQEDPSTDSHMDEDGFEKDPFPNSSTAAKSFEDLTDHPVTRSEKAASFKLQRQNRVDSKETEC
PLC-beta3 inh: PLC-beta3 (human) inhibition, primary screen | Q01970 | inhibition, % at 12.2 µM | AID 720704 | 0.18% of 370,000 active | Purified PLC-beta3, fluorogenic substrate, fluorescence; in the data active = inhibition above about 11%;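 also: 0% = median of compound wells on plate and 100% = full blocker control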
Starred values were filed as active, the others as inactive; · = no result shown.

SMILES | Tb MetRS inh | PLCg1 inh | ADAM10 inh | ADAM17 inh | PLC-beta3 inh
O=C(CSC1=NNC(c2ccccn2)S1)Nc1cccc(Cl)c1 (configuration not stated) | 1 | -3 | 22* | 5 | -11
O=C(N/N=C/c1cccnc1)c1ccc2c(c1)OCCO2 | 0 | -1 | -5 | -3 | -3
CN=C(Nc1ccc(Cl)cc1)c1ccc(C(F)(F)F)cc1 | -1 | 15* | 13 | 3 | 5
COc1ccc(CCCC(=O)Nc2ccccc2F)cc1 | 0 | 0 | 7 | 4 | -1
C=CCSc1nc(N)c(NC(=O)c2ccco2)c(=O)[nH]1 | -1 | 2 | -11 | 2 | 2
Cc1ccccc1NC(=O)Cc1nc(COC(=O)COc2cccc(C)c2C)cs1 | 0 | 12* | 13 | 1 | -11
Cc1cc(C(=O)N/N=C/c2cccc([N+](=O)[O-])c2O)n[nH]1 | 0 | 3 | 2 | 3 | -1
CC(=O)N1CCN(c2ccc(S(=O)(=O)N3CCOCC3)cc2[N+](=O)[O-])CC1 | 0 | 10.0* | -1 | 3 | 10
CC(=O)Nc1ccc(C=NNc2ccc(S(=O)(=O)Nc3ccccc3C(=O)O)cc2[N+](=O)[O-])cc1 | 0 | 11* | 13 | 5 | 2
Cc1ccc(S(=O)(=O)c2ccc([N+](=O)[O-])cn2)cc1 | 0 | 11* | 7 | 0 | 6
Cc1cccc(COCC(Cc2ccccc2)N2CCN(C(=O)c3ccc(Cl)c(Cl)c3)CCC2=O)c1 (configuration not stated) | 0 | 4 | 28* | 6 | 4
O=C(Nc1cccc(Cl)c1)Nc1cc(S(=O)(=O)N2CCCCC2)ccc1Cl | 0 | 2 | 22* | 9.9* | 2
CCCCn1nc(C(=O)NCC(c2cccs2)N2CCOCC2)c2ccccc2c1=O (configuration not stated) | 0 | -2 | 3 | 5 | -3
CC[C@]12c3[nH]c4ccc(OC)cc4c3CCN1C(=O)C(CC(=O)NCc1cccc(C(F)(F)F)c1)C[C@@H]2C(=O)N1CCN(C(=O)c2ccco2)CC1 (some centres not stated) | 0 | 11* | 15 | 6 | 5
OC1COCOC1C(O)C1OCOCC1O (configuration not stated) | 0 | -6 | -12 | -1 | -7
O=C(NC(Cc1cccc(F)c1)C(=O)O)C1CCCCC1 (configuration not stated) | 0 | -3 | -4 | -4 | 0
Cc1cc(C)n(-c2ccc(C(=O)N3CCN(c4ccccn4)CC3)cc2)n1 | 0 | 10* | -11 | 5 | 1
Cc1cc(NC(=O)C2CCCC2)n(-c2nc3ccccc3[nH]2)n1 | -2 | 11* | 17 | 6 | 5
Cc1cnn(C(=S)NCc2ccc(Cl)cc2)c1 | · | 13* | 1 | 6 | 9
CN(C)CCN[C@H]1CCC2C3CC=C4C[C@@H](O)CC[C@]4(C)C3CC[C@@]21C (some centres not stated) | 0 | 2 | -3 | -2 | 3
C#CCOCCOCCOCCNc1nc(N2CCN(C(=O)[C@H](CCCN=C(N)N)n3cc(C(N)[C@@H](C)CC)nn3)CC2)nc(N2CCN(C(=O)[C@H](CC(N)=O)n3cc([C@@H](N)CC(N)=O)nn3)CC2)n1 (some centres not stated) | 0 | 0 | -7 | -3 | 1
O=c1[nH]c(-c2ccccc2)cn1C1CCN(Cc2ccc(-c3nc4ccc(Br)cc4nc3-c3ccccc3)cc2)CC1 | · | -5 | 11 | 7 | -4
O=C(Cn1cc(C(=O)c2ccco2)c2ccccc21)NCc1ccco1 | 0 | -4 | -1 | 0 | -8
CC(=O)C1(C(=O)N2CCOCC2)CC(c2ccccc2C(F)(F)F)=NO1 (configuration not stated) | · | -2 | -9 | -5 | -2
O=S(=O)(c1ccccc1)N(Cc1nc(-c2ccccc2)no1)C1CCCCC1 | -1 | 15* | 17 | 7 | -13
SMILES | Tb MetRS inh | PLCg1 inh | ADAM10 inh | ADAM17 inh | PLC-beta3 inh
CCCC(=O)Nc1ccc2c(c1)c1ccccc1n2CC | -1 | -2 | -21 | -2 | -2
O=C(NCCOC(=O)c1ccccc1C(=O)OCCNC(=O)c1cccnc1)c1cccnc1 | 0 | 8 | 6 | 4 | 12*
O=C(Nc1ccc(F)c(F)c1)c1cc(S(=O)(=O)N2CCN(c3ccccn3)CC2)ccc1F | 0 | 9 | 10 | 9.6* | 8
CCN1C(=O)[C@H]2[C@@H](c3ccc(-c4ccc(F)cc4)c(OC)c3)N3CCCC[C@@]3(C(=O)OC)[C@H]2C1=O | 0 | 2 | 7 | 8.6* | -1
CCC(=O)NC(c1cccs1)c1cc([N+](=O)[O-])c2cccnc2c1OC (configuration not stated) | -2 | 18* | 0 | 1 | -3
CCOc1ccc2[nH]c(=O)c(CN(CCc3ccccc3)C(=O)c3cnccn3)cc2c1 | 0 | 3 | 0 | -2 | 1
O=C(CSc1nc2ccccc2[nH]1)Nc1ccc(F)cc1 | 17* | -4 | -10 | 0 | -3
O=C(O)c1cccc(N2C(=O)/C(=C/c3ccc(SCc4ccc(Cl)cc4)o3)SC2=S)c1 | 1 | 32* | -10 | -4 | -4
O=C1C=CC(=Nc2ccc3c(c2)C(=O)c2ccccc2-3)O1 | 0 | 4 | 11 | 12* | 0
COC(=O)C1=C(C)N(C)C(=NCc2ccc(C(F)(F)F)cc2)NC1c1cccc(Cl)c1 (configuration not stated) | · | 1 | -6 | -2 | -2
COc1cc(CNCc2ccccc2)cc(Cl)c1OC | -1 | 1 | 1 | 0 | -1
CN1CCN(C(c2ccc(Br)cc2)c2cc(Cl)c3cccnc3c2O)CC1 (configuration not stated) | 0 | -17 | 24* | 20* | -28
COC(=O)CC1N(S(=O)(=O)c2ccc(C)cc2)c2ccccc2C1(C(=O)OC)C(=O)OC (configuration not stated) | 0 | 2 | -15 | -6 | -2
COc1ccc(CN(C(=O)Cc2c[nH]c3ccccc23)C(C(=O)NC2CCCCC2)c2ccc(C)o2)cc1 (configuration not stated) | 0 | 2 | 26* | 12* | -2
Cc1ccc(-c2csc(C(C)(O)c3cccc(F)c3)n2)cc1C (configuration not stated) | 0 | -1 | 13 | 4 | -2
CCOc1ccc(-c2nc[nH]c2[N+](=O)[O-])cc1 | -1 | 0 | -4 | -3 | -6
O=C(OCc1ccccc1)N(CCCCN(CCCNCc1ccccc1)C(=O)OCc1ccccc1)CCCNCc1ccccc1 | 0 | 10.0* | 1 | 1 | 4
Cn1cc(P(=O)(N2CCOCC2)N2CCOCC2)cc1P(=S)(N1CCOCC1)N1CCOCC1 | 0 | 0 | -4 | 0 | 3
S=C(NCC1CCCO1)N1CCc2ccccc2C1 (configuration not stated) | -1 | 0 | 2 | -4 | -2
CC(C)(C)c1ccc(C(=O)N2CCC(C(=O)c3ccccc3)CC2)cc1 | -1 | 0 | 7 | -6 | -3
